# Experimental data reported in ChEMBL document CHEMBL3751707, “Silicon Incorporated Morpholine Antifungals: Design, Synthesis, and Biological Evaluation” (ACS Med Chem Lett, 2015).
# Assays:
# [1] = system: Candida albicans; assay: Antifungal activity against Candida albicans ATCC 10231 after 24 to 36 hrs by broth microdilution method; type: functional, organism-based
# Procedure, shortened: (§1)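 CLSI broth microdilution against yeasts (M27-A3) and filamentous fungi (M38-A2). Read-outs: IC50 (concentration giving 50% growth inhibition), MIC, and MFC (minimum fungicidal concentration), all in μg/mL. Assay done twice in triplicate.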
# [2] = system: Candida albicans; assay: Antifungal activity against Candida albicans ATCC 24433 after 72 hrs by broth microdilution method; type: functional; conditions: ATCC 24433, 72 h; procedure, shortened: as §1
# [3] = system: Candida albicans; assay: Antifungal activity against Candida albicans ATCC 10231 after 72 hrs by broth microdilution method; type: functional; conditions: ATCC 10231, 72 h; procedure, shortened: as §1
# [4] = system: Cryptococcus neoformans; assay: Antifungal activity against Cryptococcus neoformans ATCC 34664 after 24 to 36 hrs by broth microdilution method; type: functional, organism-based; procedure, shortened: as §1
# [5] = system: Candida albicans; assay: Antifungal activity against Candida albicans ATCC 24433 after 24 to 36 hrs by broth microdilution method; type: functional, organism-based; procedure, shortened: as §1
# [6] = system: Nakaseomyces glabratus; assay: Antifungal activity against Candida glabrata NCYC 388 after 72 hrs by broth microdilution method; type: functional; conditions: NCYC 388, 72 h; procedure, shortened: as §1
# [7] = system: Candida tropicalis; assay: Antifungal activity against Candida tropicalis ATCC 750 after 72 hrs by broth microdilution method; type: functional; conditions: ATCC 750, 72 h; procedure, shortened: as §1
# [8] = system: Candida tropicalis; assay: Antifungal activity against Candida tropicalis ATCC 750 after 24 to 36 hrs by broth microdilution method; type: functional, organism-based; procedure, shortened: as §1
# [9] = system: Cryptococcus neoformans; assay: Antifungal activity against Cryptococcus neoformans ATCC 34664 after 72 hrs by broth microdilution method; type: functional; conditions: ATCC 34664, 72 h; procedure, shortened: as §1
# [10] = Toxicity in human RBC assessed as partial hemolysis at 256 ug/ml; type: cell-based; conditions: erythrocyte
# [11] = system: Aspergillus niger; assay: Antifungal activity against Aspergillus niger ATCC 10578 after 48 hrs by broth microdilution method; type: functional, organism-based; conditions: ATCC 10578, 48 h; procedure, shortened: as §1
# [12] = Toxicity in human RBC assessed as hemolysis upto 128 ug/ml; type: cell-based; conditions: erythrocyte
# [13] = system: Aspergillus niger; assay: Antifungal activity against Aspergillus niger ATCC 10578 after 72 hrs by broth microdilution method; type: functional; conditions: ATCC 10578, 72 h; procedure, shortened: as §1
# [14] = system: Nakaseomyces glabratus; assay: Antifungal activity against Candida glabrata NCYC 388 after 24 to 36 hrs by broth microdilution method; type: functional, organism-based; procedure, shortened: as §1
# [15] = Metabolic stability in human liver microsomes after 30 mins by LC-MS/MS analysis; type: ADME; conditions: read-out: Stability
# Procedure, shortened: (§2)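 Test compounds were incubated 30 min with liver microsomes (human or mouse, per line), and values are reported as % metabolic stability after 30 min.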
# [16] = Metabolic stability in mouse liver microsomes after 30 mins by LC-MS/MS analysis; type: ADME; conditions: read-out: Stability; procedure, shortened: as §2
IC50 [1] [µg/mL],MIC [1] [µg/mL],IC50 [4] [µg/mL],MIC [4] [µg/mL],IC50 [5] [µg/mL],MIC [5] [µg/mL],IC50 [8] [µg/mL],MIC [8] [µg/mL],IC50 [11] [µg/mL],MIC [11] [µg/mL],IC50 [14] [µg/mL],MIC [14] [µg/mL],SMILES,MFC [2] [µg/mL],MFC [3] [µg/mL],MFC [6] [µg/mL],MFC [7] [µg/mL],MFC [9] [µg/mL],Activity [12],MFC [13] [µg/mL],other results
0.31,0.5,0.25,1,0.97,2,2.76,16,50.1,64,0.319,1,CC(Cc1ccc([Si](C)(C)C)cc1)CN1CCCC1 (centres undefined),8,2,32,128,4,,256,
,≥ 256,,≥ 256,,≥ 256,,≥ 256,,≥ 256,,≥ 256,CC(Cc1ccc(C(C)(C)C)cc1)C(=O)N1CC[Si](C)(C)CC1 (centres undefined),≥ 256,≥ 256,≥ 256,≥ 256,≥ 256,,≥ 256,
0.5,1,0.8,2,0.245,1,0.25,2,1,2,0.25,0.5,CC(Cc1ccc([Si](C)(C)C)cc1)CN1CCSCC1 (centres undefined),8,2,8,> 256,64,Non-toxic,> 256,
0.19,0.25,0.93,2,0.396,1,0.198,4,0.25,0.5,0.196,0.5,CC(Cc1ccc([Si](C)(C)C)cc1)CN1CCC(O)CC1 (centres undefined),2,4,8,256,16,Non-toxic,256,Activity [10]: Toxic
0.26,0.5,0.125,0.5,0.74,1,0.5,8,106,128,0.144,0.5,CC(Cc1ccc([Si](C)(C)C)cc1)CN1CCOCC1 (centres undefined),8,8,16,16,2,,> 256,remaining at 0.5 h [15]: 26%; remaining at 0.5 h [16]: 5.1%

# The remaining lines, values behind:
SMILES,IC50 [1] [µg/mL],MIC [1] [µg/mL],IC50 [4] [µg/mL],MIC [4] [µg/mL],IC50 [5] [µg/mL],MIC [5] [µg/mL],IC50 [8] [µg/mL],MIC [8] [µg/mL],IC50 [11] [µg/mL],MIC [11] [µg/mL],IC50 [14] [µg/mL],MIC [14] [µg/mL],MFC [2] [µg/mL],MFC [3] [µg/mL],MFC [6] [µg/mL],MFC [7] [µg/mL],MFC [9] [µg/mL],Activity [12],MFC [13] [µg/mL],other results
CC(CNC1CCN(C)CC1)Cc1ccc([Si](C)(C)C)cc1 (centres undefined),1.59,2,6.9,16,5.13,8,1.5,64,4.5,8,5.92,8,8,2,16,256,16,Non-toxic,> 256,Activity [10]: Toxic
CC(Cc1ccc([Si](C)(C)C)cc1)CN1CC[Si](C)(C)CC1 (centres undefined),0.45,1,1.98,8,1.25,4,44.8,64,0.5,2,1.75,8,8,4,16,> 256,64,Non-toxic,> 256,remaining at 0.5 h [15]: 44.5%; remaining at 0.5 h [16]: 17.3%
CC(Cc1ccc(C(C)(C)C)cc1)CN1C[C@@H](C)O[C@@H](C)C1 (some centres undefined) [FENPROPIMORPH],0.833,2,0.25,1,0.21,0.5,0.125,2,1,4,0.25,1,4,2,128,> 256,64,Non-toxic,> 256,
